Data as given in ChEMBL document CHEMBL5365494, “Bis-6-amidino-benzothiazole Derivative that Cures Experimental Stage 1 African Trypanosomiasis with a Single Dose” (J Med Chem, 2023).
Active and inactive are the calls of the source. The calls are words filed in the database; no cut-off is given here.

Key:
[1] = Drug localization in lysosomes of Trypanosoma brucei bloodstream form assessed as colocalization at 10 ug/ml incubated upto 180 mins by LysoTrack dye based fluorescence microscopy; format: ADME, subcellular, Lysosome; conditions: 3 h, dose 10 µg/ml
Summary of the method: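 Parasites pre-loaded with 100 nM LysoTracker for 45 min, washed, then exposed to compound 10 μg mL⁻¹; aliquots fixed in 4% PFA at each timepoint, DAPI-mounted, imaged by fluorescence microscopy.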

[2] = test system: Trypanosoma brucei brucei; test: Antitrypanosomal activity against stage-1 bioluminescent Trypanosoma brucei brucei GVR35-VSL2 expressing red-shifted luciferase infected in BALB/c mouse assessed as parasite killing by measuring reduction in bioluminescent signal at 20 mg/kg, ip administered as single dose starting from 4 days post infection and measured on 3 to 7 days by luciferase based bioluminescence assay; format: functional, organism-based; conditions: time 3-7 day
Summary of the method: (§1)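 BALB/c mice infected with 30,000 bioluminescent bloodstream-form T. brucei; dosing i.p. or oral from 4 days post-infection, single or once daily for 4 days. Monitored by in vivo imaging after i.p. d-luciferin 150 mg kg⁻¹ under isoflurane, with total body flux from dorsal plus ventral images. Cure required negativity by both in vivo and ex vivo imaging.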

Trypanosoma brucei [3] = test: Antitrypanosomal activity against blood stream form of Trypanosoma brucei 221a variant assessed as parasite growth inhibition at 0.15 to 4.8 nM preincubated for 24 hrs followed by subculturing with fresh medium with compounds and measured after 2 days by resazurin dye based fluorescence analysis; format: functional, organism-based; conditions: dose 0.15-4.8 nM, time 3.0 day
Summary of the method: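 Bloodstream-form T. brucei seeded in flasks at 10^5 mL^-1 with a range of compound concentrations. Every 24 h parasites were sub-cultured back to 10^5 mL^-1 in continued compound presence, through day 10. Growth reported as cumulative parasite number. In a washout arm, parasites were exposed for 3 days, moved to compound-free medium and followed for 12 days.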

[4] = Drug localization in lysosomes of Trypanosoma brucei bloodstream form at 10 ug/ml by fluorescence microscopy; format: ADME, subcellular, Lysosome; conditions: TDE = time-dependent effect, time 1-24 hrs, dose 10 µg/ml
Summary of the method: (§2)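 Bloodstream-form T. brucei incubated with compound 10 μg mL⁻¹ for 60 or 180 min or 24 h; fixed in 4% PFA, mounted with DAPI, imaged by fluorescence microscopy (ex 550/em 585 nm).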

[5] = Toxicity in BALB/c mouse infected with bioluminescent Trypanosoma brucei brucei GVR35-VSL2 expressing red-shifted luciferase assessed as piloerection in animal at 20 mg/kg, po administered once daily for 4 days; format: organism-based; conditions: in vivo, 96 h, time 4 day
Summary of the method: (§3)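 Infected BALB/c mice (bioluminescent T. brucei, 30,000 parasites) dosed i.p. or orally once daily for 4 days starting day 4 post-infection; observed for piloerection, hunching, shaking, lack of activity and body weight change.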

[6] = Toxicity in BALB/c mouse infected with bioluminescent Trypanosoma brucei brucei GVR35-VSL2 expressing red-shifted luciferase assessed as body weight loss at 20 mg/kg, ip administered once daily for 4 days; format: organism-based; conditions: in vivo, 96 h, time 4 day; summary of the method: as §3
[7] = test system: Trypanosoma brucei brucei; test: (§4) Antitrypanosomal activity against stage-1 bioluminescent Trypanosoma brucei brucei GVR35-VSL2 expressing red-shifted luciferase infected in BALB/c mouse assessed as reduction in parasite growth by measuring curation rate at 20 mg/kg, po administered once daily for 4 days starting from 4 days post infection by luciferase based bioluminescence assay relative to control; format: functional; set-up: scale not given: the % may be the effect or the level left; conditions: time 4 day; summary of the method: as §1
[8] = Toxicity in BALB/c mouse infected with bioluminescent Trypanosoma brucei brucei GVR35-VSL2 expressing red-shifted luciferase assessed as shaking in animal at 20 mg/kg, po administered once daily for 4 days; format: organism-based; conditions: in vivo, 96 h, time 4 day; summary of the method: as §3
[9] = Drug localization in nucleus of Trypanosoma brucei bloodstream form at 10 ug/ml measured for 180 mins by fluorescence microscopy; format: ADME, subcellular; conditions: 3 h, dose 10 µg/ml; summary of the method: as §2
[10] = Cytotoxicity against rat L6 cells assessed as cell growth inhibition incubated for 6 days by resazurin dye based assay; format: toxicity
Summary of the method: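 Rat L6 myoblasts seeded at 1×10⁴ mL⁻¹ in RPMI-1640 with a range of compound concentrations, 6 days at 37 °C; resazurin added, 6 h further, fluorescence ex 545/em 590 nm.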

[11] = Drug localization in kinetoplast of Trypanosoma brucei bloodstream form at 10 ug/ml measured for 180 mins by fluorescence microscopy; format: ADME, subcellular; conditions: 3 h, dose 10 µg/ml; summary of the method: as §2
[12] = test system: Trypanosoma brucei brucei; test: Antitrypanosomal activity against stage-1 bioluminescent Trypanosoma brucei brucei GVR35-VSL2 expressing red-shifted luciferase infected in BALB/c mouse assessed as reduction in parasite growth at 2 mg/kg, ip administered as single dose for 1 day starting from 4 days post infection by luciferase based bioluminescence assay; format: functional, organism-based; summary of the method: as §1
[13] = Drug localization in endosome of Trypanosoma brucei bloodstream form at 10 ug/ml measured after 6 hrs in presence of bafilomycin Al by TbCatL antibody based immunofluorescence microscopy; format: ADME, subcellular; conditions: dose 10 µg/ml
Summary of the method: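 Parasites exposed to compound 10 μg mL⁻¹ for 6 h, with or without BafA1 8 nM; fixed 4% PFA, permeabilized 0.1% Triton X-100, blocked 1% BSA, rabbit anti-TbCatL 1:200 overnight at 4 °C, then Alexa 488 anti-rabbit 2 μg mL⁻¹ 1 h at 37 °C; fluorescence microscopy.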

[14] = test system: Trypanosoma brucei brucei; test: as §4, with “growth without relapse” for “growth by measuring curation rate”, “at 5 to” for “at”, “mg/kg, ip” for “mg/kg, po”, “assay” for “assay relative to control”; format: functional, organism-based; conditions: dose 5-20 mg/kg, time 4.0 day; summary of the method: as §1
Trypanosoma brucei [15] = test: Induction of tetracycline dependent drug resistant in Trypanosoma brucei MiTat 1.2, clone 221a assessed as outgrowth of resistant parasites at 1 to 2 ng/ml measured for 10 days; format: functional; conditions: dose 1-2 ng/ml, time 10.0 day

## CS(=O)(=O)O.CS(=O)(=O)O.N=C(N)c1ccc2nc(C3CCC(c4nc5ccc(C(=N)N)cc5s4)CC3)sc2c1 (stereo not given)
[1]
  Drug uptake: Active
[2]
  Activity: Active
Trypanosoma brucei [3]
  Activity: Active
[4]
  Drug uptake: Tde
[5]
  Activity: Non-Toxic
[6]
  Activity: < 10%
[7]
  Activity: 20%
[8]
  Activity: Non-Toxic
[9]
  Drug uptake: Not Active
[10]
  EC50 at 6 days: 13.4 µM
[11]
  Drug uptake: Not Active
[12]
  Activity: inactive
[13]
  Drug uptake: Not Active
[14]
  Activity: Active
Trypanosoma brucei [15]
  Activity: inactive
